In brackets after ≈: the same amount, converted by molar mass.
Tests used:
[1] = Oral bioavailability in rat; type: ADME, organism-based; conditions: in vivo
How it was run: (§1)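 Dosing was intravenous at 5 mg/kg and oral at 15 mg/kg. The vehicle was 80/20 PEG400/0.01 M methanesulfonic acid.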

Human gammaherpesvirus 4 = test: Antiviral activity against EBV lytic replication in GG68 cells after 72 hrs by Southern blot analysis; type: functional, organism-based; conditions: human gammaherpesvirus 4, GG68, 72 h
[2] = Inhibition of human polymerase alpha by scintillation proximity assay
[3] = Inhibition of VZV DNA polymerase by scintillation proximity assay; design: species or system Human alphaherpesvirus 3
[4] = Inhibition of human polymerase delta by scintillation proximity assay
[5] = Aqueous solubility of the compound; type: physicochemical
[6] = biological target: T1, DNA polymerase catalytic subunit (Human herpesvirus 1 (strain KOS) (HHV-1) (Human herpes simplex virus1), UniProt P04292); test: Inhibition of HSV1 DNA polymerase by scintillation proximity assay; design: species or system Human alphaherpesvirus 1
T1 sequence (P04292 whole entry): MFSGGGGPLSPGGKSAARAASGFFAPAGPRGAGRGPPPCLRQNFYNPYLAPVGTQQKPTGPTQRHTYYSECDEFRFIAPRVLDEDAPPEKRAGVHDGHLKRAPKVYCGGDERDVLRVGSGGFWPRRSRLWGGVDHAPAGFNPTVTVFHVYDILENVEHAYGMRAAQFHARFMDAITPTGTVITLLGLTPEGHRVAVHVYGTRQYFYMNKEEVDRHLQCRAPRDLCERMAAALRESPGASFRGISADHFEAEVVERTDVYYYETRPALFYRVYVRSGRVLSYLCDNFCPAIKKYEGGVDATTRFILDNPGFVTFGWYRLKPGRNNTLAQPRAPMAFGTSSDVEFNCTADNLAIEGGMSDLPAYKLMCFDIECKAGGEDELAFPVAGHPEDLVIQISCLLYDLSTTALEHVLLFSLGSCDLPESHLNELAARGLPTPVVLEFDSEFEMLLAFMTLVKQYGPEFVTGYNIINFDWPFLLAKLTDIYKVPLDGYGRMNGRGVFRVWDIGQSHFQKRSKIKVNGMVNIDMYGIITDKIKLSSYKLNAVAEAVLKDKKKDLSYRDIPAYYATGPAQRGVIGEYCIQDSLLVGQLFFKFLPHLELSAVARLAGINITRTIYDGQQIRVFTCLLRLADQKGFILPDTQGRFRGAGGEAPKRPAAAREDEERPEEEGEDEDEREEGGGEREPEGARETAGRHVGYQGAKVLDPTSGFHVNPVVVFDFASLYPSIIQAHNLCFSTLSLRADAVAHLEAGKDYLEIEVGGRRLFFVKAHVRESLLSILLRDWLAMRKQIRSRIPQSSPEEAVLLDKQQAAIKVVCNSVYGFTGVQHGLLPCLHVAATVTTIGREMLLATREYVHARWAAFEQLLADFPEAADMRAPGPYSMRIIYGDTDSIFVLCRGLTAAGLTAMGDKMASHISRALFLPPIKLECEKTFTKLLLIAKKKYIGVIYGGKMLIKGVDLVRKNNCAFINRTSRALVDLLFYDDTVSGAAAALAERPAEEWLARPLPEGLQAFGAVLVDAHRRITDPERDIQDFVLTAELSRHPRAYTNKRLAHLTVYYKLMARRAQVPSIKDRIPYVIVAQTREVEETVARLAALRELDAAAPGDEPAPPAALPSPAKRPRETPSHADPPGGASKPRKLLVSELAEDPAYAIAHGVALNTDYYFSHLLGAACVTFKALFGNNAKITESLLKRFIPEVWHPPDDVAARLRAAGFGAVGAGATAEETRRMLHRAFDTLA

Human betaherpesvirus 5 = test: Antiviral activity against HCMV Davis by plaque reduction assay; type: functional, organism-based; conditions: Human betaherpesvirus 5, Davis
How it was run: (§2)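 Plaque reduction assays used HCMV Davis strain and HSV-1 KOS strain. IC50 values are means of at least two experiments, with standard deviation where given.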

[7] = Oral bioavailability in dog; type: ADME, organism-based, Canis lupus familiaris; conditions: in vivo; how it was run: as §1
[8] = Cytotoxicity against HFF cells after 3 days by neutral red dye uptake assay; type: cell-based; conditions: human
How it was run: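 Uninfected, replicating HFF cells were seeded as subconfluent monolayers and exposed to compound for 3 days.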

Human alphaherpesvirus 1 = test: Antiviral activity against HSV1 KOS by plaque reduction assay; type: functional, organism-based; conditions: Human alphaherpesvirus 1, KOS; how it was run: as §2
Human alphaherpesvirus 3 = test: Antiviral activity against VZV Webster by plaque reduction assay; type: functional, organism-based; conditions: Human alphaherpesvirus 3, Webster
[9] = Inhibition of human polymerase gamma by scintillation proximity assay
[10] = Inhibition of HCMV DNA polymerase by scintillation proximity assay; design: species or system Human betaherpesvirus 5
How it was run: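 Scintillation proximity assay with purified HCMV DNA polymerase, measuring incorporation of ³H-labelled nucleotide into template-primer. IC50 values are means of at least two experiments, with standard deviation where given.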

CN(Cc1cc2c(=O)c(C(=O)NCc3ccc(Cl)cc3)cn(C)c2o1)C[C@@H](O)c1ccco1
bioavailability [1]: 67% | IC50 (Human gammaherpesvirus 4): 400 nM | IC50 [2]: > 20000 nM | IC50 [3]: 78 nM | IC50 [4]: > 20000 nM | solubility [5]: 60 µM (≈ 28.2 µg/mL) | IC50 [6]: 220 nM | IC50 (Human betaherpesvirus 5): 26 nM | bioavailability [7]: 76% | CC50 at 72 h [8]: > 100000 nM | IC50 (Human alphaherpesvirus 1): 4300 nM | IC50 (Human alphaherpesvirus 3): 20 nM | IC50 [9]: > 20000 nM | IC50 [10]: 76 nM

CN(Cc1cc2c(=O)c(C(=O)NCc3ccc(Cl)cc3)cn(C)c2o1)C[C@@H](O)c1ccccn1
IC50 [2]: > 20000 nM | IC50 [3]: 100 nM | IC50 [4]: > 20000 nM | IC50 [6]: 350 nM | IC50 (Human betaherpesvirus 5): 170 nM | CC50 at 72 h [8]: > 100000 nM | IC50 (Human alphaherpesvirus 1): 5400 nM | IC50 (Human alphaherpesvirus 3): 90 nM | IC50 [9]: > 20000 nM | IC50 [10]: 220 nM

CN(Cc1cc2c(=O)c(C(=O)NCc3ccc(Cl)cc3)cn(C)c2s1)C[C@@H](O)c1ccccn1
IC50 (Human gammaherpesvirus 4): 200 nM

CN(Cc1cc2c(=O)c(C(=O)NCc3ccccc3)cn(C)c2o1)C[C@@H](O)c1ccco1
IC50 [10]: 11400 nM

CN(Cc1cc2c(=O)c(C(=O)NCc3ccc(Cl)cc3)cn(CCc3ccccc3)c2o1)C[C@@H](O)c1ccco1
IC50 [10]: 690 nM

CN(Cc1cc2c(=O)c(C(=O)NCc3ccc(Cl)cc3)cn(C3CC3)c2o1)C[C@@H](O)c1ccco1
IC50 (Human betaherpesvirus 5): 1200 nM | IC50 [10]: 420 nM

CN(Cc1cc2c(=O)c(C(=O)NCc3ccc(F)c(F)c3)cn(C)c2o1)C[C@@H](O)c1ccco1
IC50 [10]: 1020 nM

CN(Cc1cc2c(=O)c(C(=O)NCc3ccc(Cl)cc3)cn(C)c2o1)C[C@@H](O)c1cnccn1
IC50 (Human betaherpesvirus 5): 28 nM | IC50 [10]: 220 nM

CN(Cc1cc2c(=O)c(C(=O)NCc3ccc(Cl)cc3)cn(C)c2o1)C[C@@H](O)c1ncccn1
IC50 (Human betaherpesvirus 5): 360 nM | IC50 [10]: 170 nM

CN(Cc1cc2c(=O)c(C(=O)NCc3ccc(F)cc3)cn(C)c2o1)C[C@@H](O)c1ccco1
IC50 [10]: 610 nM

Nc1nc(O)c2ncn(COC(CO)CO)c2n1 [GANCICLOVIR]
CC50 at 72 h [8]: > 100000 nM

CCn1cc(C(=O)NCc2ccc(Cl)cc2)c(=O)c2cc(CN(C)C[C@@H](O)c3ccco3)oc21
IC50 (Human betaherpesvirus 5): 700 nM | IC50 [10]: 510 nM

CN(Cc1cc2c(=O)c(C(=O)NCc3ccc(Cl)cc3)cn(-c3ccccn3)c2o1)C[C@@H](O)c1ccco1
IC50 (Human betaherpesvirus 5): 50 nM | IC50 [10]: 140 nM

CCN(CC)CCn1cc(C(=O)NCc2ccc(Cl)cc2)c(=O)c2cc(CN(C)C[C@@H](O)c3ccco3)oc21
IC50 [10]: 3920 nM

CN(Cc1cc2c(=O)c(C(=O)NCc3ccc(Cl)cc3)cn(-c3ccccc3)c2o1)C[C@@H](O)c1ccco1
IC50 [10]: 830 nM

O=C(O)P(=O)(O)O [FOSCARNET]
IC50 [9]: < 280 nM

Cc1ccc(CNC(=O)c2cn(C)c3oc(CN(C)C[C@@H](O)c4ccco4)cc3c2=O)cc1
IC50 [10]: 3140 nM

Nc1nc2c(ncn2COCCO)c(=O)[nH]1 [ACYCLOVIR]
IC50 (Human betaherpesvirus 5): > 20000 nM | CC50 at 72 h [8]: > 100000 nM

CCCn1cc(C(=O)NCc2ccc(Cl)cc2)c(=O)c2cc(CN(C)C[C@@H](O)c3ccco3)oc21
IC50 [10]: 1120 nM

CN(Cc1cc2c(=O)c(C(=O)NCc3ccc(C(F)(F)F)cc3)cn(C)c2o1)C[C@@H](O)c1ccco1
IC50 [10]: 6450 nM

CN(Cc1cc2c(=O)c(C(=O)NCc3ccc(Br)cc3)cn(C)c2o1)C[C@@H](O)c1ccco1
IC50 [10]: 340 nM

From ChEMBL document CHEMBL1155120, “Synthesis of 4-oxo-4,7-dihydrofuro[2,3-b]pyridine-5-carboxamides with broad-spectrum human herpesvirus polymerase inhibition” (Bioorg Med Chem Lett, 2008)
